Legend:
[1] = target: T1, Leukotriene B4 receptor 1 (Homo sapiens, UniProt Q15722); assay: Binding affinity against Leukotriene B4 receptor on intact differentiated U-937 cells in competitive binding assay with [3H]LTB4; format: cell-based
Summary of the method: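 Differentiated U-937 cells (1.3% DMSO, 3–4 days), washed; 10⁶ intact cells incubated in HBSS with 0.1% ovalbumin and 0.2 nM [³H]LTB₄, 20 min at 0 °C. Nonspecific binding defined with 1 μM unlabeled LTB₄. Filtration then scintillation counting. IC₅₀ converted to Ki by Cheng–Prusoff.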

[2] = tested on: U-937; assay: Inhibition of [3H]LTB4 binding in whole cells; details: Homo sapiens
[3] = target: T1, Leukotriene B4 receptor 1; assay: Binding affinity against Leukotriene B4 receptor on U-937 cell membrane preparations in competitive binding assay with [3H]LTB4
[4] = tested on: U-937; assay: Inhibition of [3H]LTB4 binding in whole cells (U-937); details: Homo sapiens

T1 sequence (Q15722 whole entry): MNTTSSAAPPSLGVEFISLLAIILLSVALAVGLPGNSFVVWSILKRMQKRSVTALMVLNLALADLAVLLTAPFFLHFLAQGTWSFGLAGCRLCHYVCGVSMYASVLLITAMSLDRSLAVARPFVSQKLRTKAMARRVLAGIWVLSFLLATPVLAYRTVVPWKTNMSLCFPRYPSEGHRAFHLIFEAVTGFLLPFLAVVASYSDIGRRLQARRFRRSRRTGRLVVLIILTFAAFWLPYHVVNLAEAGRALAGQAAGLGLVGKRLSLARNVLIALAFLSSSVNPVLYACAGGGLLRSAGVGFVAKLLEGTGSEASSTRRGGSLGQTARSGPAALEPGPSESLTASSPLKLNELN

SMILES	Ki [1] [µM]	IC50 [2] [µM]	Ki [3] [µM]	IC50 [4] [µM]
COc1ccc(/C=C/CCCCOc2ccc(C(=O)c3cccc(C(=O)O)c3)cc2CCC(=O)O)cc1	–	–	0.36	–
Cn1c(N)nc(Cc2ccc(CCCCO)cc2)c1Cc1ccccc1	2.4	3.8	–	–
Cn1cc(Cc2ccccc2)nc1N	–	> 100	–	–
CCCCCCn1c(N)nc(Cc2ccccc2)c1Cc1ccccc1	–	–	–	> 100
Cn1c(N)nc(Cc2ccc3c(c2)OCO3)c1Cc1ccc2c(c1)OCO2 [LEUCETTAMINE A]	3.5	5.2	–	–

Continued, values first:

Ki [1] [µM]	IC50 [2] [µM]	Ki [3] [µM]	IC50 [4] [µM]	SMILES
27	40	–	–	COc1cccc(Cc2nc(N)n(C)c2Cc2ccccc2)c1
–	> 100	–	–	Cc1[nH]c(N)nc1Cc1ccccc1
19	30	–	–	Cn1c(N)nc(Cc2ccccc2)c1Cc1ccccc1
9	13	–	–	Nc1nc(Cc2ccccc2)c(Cc2ccccc2)[nH]1

Source: ChEMBL document CHEMBL1126875, “Synthesis and LTB4 receptor antagonist activities of the naturally occurring LTB4 receptor antagonist Leucettamine A and related analogues” (J Med Chem, 1993)
